Columns and labels:
[1] = Metabolic stability in human liver S9 fraction assessed as compound remaining at 1 uM after 15 mins by LC-MS/MS analysis; format: ADME, subcellular; details: read-out: Stability
Liver = assay: Intrinsic clearance in human liver S9 fraction; format: ADME, subcellular
[2] = Metabolic stability in human liver S9 fraction assessed as compound remaining at 1 uM after 5 mins by LC-MS/MS analysis; format: ADME, subcellular; details: read-out: Stability
[3] = Half life in Sprague-Dawley rat at 3 mg/kg, iv; format: ADME, organism-based; design: dose 3 mg/kg, route intravenous; details: in vivo
Procedure, shortened: (§1)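 Male SD rats, 3 per route. Oral dose given by gavage as a suspension in 0.5% Tween 80 (w/v). IV dose given via the femoral vein in DMSO/PEG-400/saline (5:65:30). Tail-vein blood drawn over 24 h and centrifuged to plasma. Parent and metabolite measured by LC–MS/MS.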

[4] = Tmax in Sprague-Dawley rat at 3 mg/kg, iv; format: ADME, organism-based; design: dose 3 mg/kg, route intravenous; details: in vivo
Procedure, shortened: (§2)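 Male SD rats, three per route. Oral gavage of a suspension in 0.5% Tween 80 (30 mg/kg). IV via femoral vein in DMSO/PEG-400/saline 5:65:30 (3 mg/kg). Tail-vein blood sampled over 24 h. Plasma stored at -20 °C and analysed by LC–MS/MS for parent and metabolite. Values reported as mean ± SD of three rats.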

[5] = AUC (0 to infinity) in Sprague-Dawley rat at 30 mg/kg, po; format: ADME, organism-based; design: time infinity, dose 30 mg/kg, route oral; details: plasma; procedure, shortened: as §1
[6] = Cmax in Sprague-Dawley rat at 30 mg/kg, po; format: ADME, organism-based; design: dose 30 mg/kg, route oral; details: in vivo; procedure, shortened: as §1
[7] = Cmax in Sprague-Dawley rat at 3 mg/kg, iv; format: ADME, organism-based; design: dose 3 mg/kg, route intravenous; details: in vivo; procedure, shortened: as §1
[8] = Tmax in Sprague-Dawley rat at 30 mg/kg, po; format: ADME, organism-based; design: dose 30 mg/kg, route oral; details: in vivo; procedure, shortened: as §2
[9] = AUC (0 to infinity) in Sprague-Dawley rat at 3 mg/kg, iv; format: ADME, organism-based; design: dose 3 mg/kg, route intravenous, time infinity; details: plasma; procedure, shortened: as §1
[10] = Half life in Sprague-Dawley rat at 30 mg/kg, po; format: ADME, organism-based; design: dose 30 mg/kg, route oral; details: in vivo; procedure, shortened: as §1
[11] = Oral bioavailability in Sprague-Dawley rat at 30 mg/kg; format: ADME, organism-based; details: in vivo; procedure, shortened: as §2

Compound | remaining at 0.25 h, 1 µM [1] [%] | CLint (Liver) [µL/min/mg] | remaining at 5 min, 1 µM [2] [%] | further results
Cn1nc(NC(=O)Cc2ccccc2)c(-c2ccncc2)c1-c1ccc(F)cc1 | 65 | 68.1 | 84.4 | 
CC(=O)Nc1onc(-c2ccc(F)cc2)c1-c1ccncc1 | 82.5 | 31.6 | 92.4 | 
O=C(Cc1ccccc1)Nc1onc(-c2ccc(F)cc2)c1-c1ccncn1 |  |  | 5.6 | 
Nc1onc(-c2ccc(F)cc2)c1-c1ccncn1 |  |  |  | half-life [3]: 25.7 min; Tmax [4]: 30 min; AUC(0-inf) [5]: 760 ng·h/mL; Cmax [6]: 136 ng/mL; Cmax [7]: 744 ng/mL; Tmax [8]: 3.33 h; AUC(0-inf) [9]: 924 ng·h/mL; half-life [10]: 58.8 min
O=C(Cc1ccccc1Cl)Nc1onc(-c2ccc(F)cc2)c1-c1ccncn1 |  |  | 5.8 | 
Cc1cccc(-c2noc(NC(=O)Cc3ccccc3Cl)c2-c2ccncn2)c1 |  |  | 21.2 | 
O=C(Cc1ccccc1)Nc1[nH]nc(-c2ccc(F)cc2)c1-c1ccncc1 | 86.2 | 40.6 | 90.4 | 
O=C(Cc1ccccc1Cl)Nc1onc(-c2ccc(F)cc2F)c1-c1ccncn1 |  |  | 20.4 | 
O=C(Cc1c(F)cccc1Cl)Nc1onc(-c2ccc(F)cc2)c1-c1ccncn1 |  |  | 16.1 | half-life [3]: 28.4 min; Tmax [4]: 4.8 min; AUC(0-inf) [5]: 23.7 ng·h/mL; bioavailability [11]: < 1%; Cmax [6]: 0.88 ng/mL; Cmax [7]: 363 ng/mL; Tmax [8]: 3.33 h; AUC(0-inf) [9]: 505 ng·h/mL; half-life [10]: 1120 min
Cc1ccc(C)c(CC(=O)Nc2onc(-c3ccc(F)cc3)c2-c2ccncn2)c1 |  |  | 53.9 | 

Continued, in another order:

remaining at 0.25 h, 1 µM [1] [%] | CLint (Liver) [µL/min/mg] | remaining at 5 min, 1 µM [2] [%] | Compound | further results
27.9 | 455 | 32.1 | O=C(CCc1ccccc1)Nc1onc(-c2ccc(F)cc2)c1-c1ccncc1 | 
 |  | 52.6 | Cc1cc(-c2noc(NC(=O)Cc3ccccc3C)c2-c2ccncn2)ccc1F | 
 |  | 96.6 | O=C(Cc1ccccc1Cl)Nc1onc(-c2ccc(Cl)cc2)c1-c1ccncn1 | 
28.5 | 272 | 50.7 | O=C(CCCc1ccccc1)Nc1onc(-c2ccc(F)cc2)c1-c1ccncc1 | 
64.3 | 91 | 79.7 | O=C(Cc1ccccc1)Nc1onc(-c2ccc(F)cc2)c1-c1ccncc1 | 
50.3 | 81.8 | 81.5 | Fc1ccc(-c2n[nH]c(CCCc3ccccc3)c2-c2ccncc2)cc1 | 
 |  | 10 | O=C(Cc1ccccc1F)Nc1onc(-c2ccc(F)cc2)c1-c1ccncn1 | 
10.9 |  | 39.6 | O=C(Nc1onc(-c2ccc(F)cc2)c1-c1ccncc1)c1ccccc1 | 

Source: ChEMBL document CHEMBL3351450 (Bioorg Med Chem, 2014)
